Values belong to the molecule of their own block, whether it stands above or below them.
Columns and labels:
[1] = target: T1, Metabotropic glutamate receptor 4 (Homo sapiens, UniProt Q14833); test: Agonistic activity at Metabotropic glutamate receptor 4 expressed in mammalian cells by GTPgammaS binding assay; assay type: cell-based
How it was run: (§1)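 [35S]-GTPγS binding to membranes prepared from CHO cells expressing human mGlu4a. Stimulation is normalised to that given by 1 mM L-Glu. Points are mean ± SEM of three determinations from one experiment.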

[2] = target: T1, Metabotropic glutamate receptor 4; test: Agonistic activity on Human mGlu4a receptor expressed in recombinant mammalian cells by GTPgammaS binding assay; Partial agonist; assay type: cell-based; how it was run: as §1
[3] = target: T1, Metabotropic glutamate receptor 4; test: Inhibitory concentration on Human mGlu4 receptor expressed in recombinant mammalian cells by GTPgammaS binding assay; assay type: cell-based
[4] = target: T2, Metabotropic glutamate receptor 2 (Homo sapiens, UniProt Q14416); test: Inhibitory concentration on Human mGlu2 receptor expressed in recombinant mammalian cells by GTPgammaS binding assay; assay type: cell-based
How it was run: (§2)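 [35S]-GTPγS binding assay in a CHO cell line expressing human mGlu2.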

[5] = target: T2, Metabotropic glutamate receptor 2; test: Agonistic activity on Human mGlu2 receptor expressed in recombinant mammalian cells by GTPgammaS binding assay; assay type: cell-based; how it was run: as §2
[6] = target: T1, Metabotropic glutamate receptor 4; test: Inhibition of forskolin-stimulated cAMP accumulation in CHO cells expressing hmGlu4a; assay type: functional, cell-based
[7] = target: T1, Metabotropic glutamate receptor 4; test: Agonistic activity on Human mGlu4a receptor expressed in recombinant mammalian cells by GTPgammaS binding assay; assay type: cell-based; how it was run: as §1
[8] = target: T2, Metabotropic glutamate receptor 2; test: Agonistic activity on Human Metabotropic glutamate receptor 2 expressed in recombinant mammalian cells by GTPgammaS binding assay; assay type: cell-based; how it was run: as §2
[9] = target: T1, Metabotropic glutamate receptor 4; test: Inhibition of forskolin-stimulated cAMP accumulation in CHO cells expressing hmGlu4a; No full inhibition; assay type: functional, cell-based
[10] = target: T2, Metabotropic glutamate receptor 2; test: Inhibitory concentration on Human Metabotropic glutamate receptor 2 expressed in recombinant mammalian cells by GTPgammaS binding assay; assay type: cell-based; how it was run: as §2

T1 sequence (Q14833 whole entry): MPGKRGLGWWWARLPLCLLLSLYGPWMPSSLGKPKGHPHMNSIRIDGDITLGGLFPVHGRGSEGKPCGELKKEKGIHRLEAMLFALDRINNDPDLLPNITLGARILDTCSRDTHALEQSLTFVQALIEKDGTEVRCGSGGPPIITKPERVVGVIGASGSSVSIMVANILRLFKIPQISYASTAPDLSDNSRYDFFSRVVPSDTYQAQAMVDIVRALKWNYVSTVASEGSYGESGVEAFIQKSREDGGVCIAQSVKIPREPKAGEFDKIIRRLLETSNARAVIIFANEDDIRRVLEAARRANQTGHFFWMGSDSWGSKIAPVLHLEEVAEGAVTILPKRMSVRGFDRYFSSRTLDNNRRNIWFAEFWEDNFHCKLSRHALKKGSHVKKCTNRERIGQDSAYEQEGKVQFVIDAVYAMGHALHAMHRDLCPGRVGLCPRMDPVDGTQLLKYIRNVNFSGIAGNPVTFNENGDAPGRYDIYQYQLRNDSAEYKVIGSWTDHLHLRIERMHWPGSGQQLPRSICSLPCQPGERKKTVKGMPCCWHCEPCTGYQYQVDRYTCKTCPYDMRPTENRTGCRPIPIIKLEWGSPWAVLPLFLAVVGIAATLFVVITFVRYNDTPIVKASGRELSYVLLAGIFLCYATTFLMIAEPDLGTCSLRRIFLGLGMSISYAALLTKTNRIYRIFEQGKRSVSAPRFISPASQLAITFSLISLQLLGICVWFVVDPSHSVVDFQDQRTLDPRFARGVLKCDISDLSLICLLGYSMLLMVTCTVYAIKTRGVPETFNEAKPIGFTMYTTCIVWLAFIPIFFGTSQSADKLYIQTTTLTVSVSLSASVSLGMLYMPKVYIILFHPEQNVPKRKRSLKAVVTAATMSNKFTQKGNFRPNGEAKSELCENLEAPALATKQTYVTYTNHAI
T2 sequence (Q14416 whole entry): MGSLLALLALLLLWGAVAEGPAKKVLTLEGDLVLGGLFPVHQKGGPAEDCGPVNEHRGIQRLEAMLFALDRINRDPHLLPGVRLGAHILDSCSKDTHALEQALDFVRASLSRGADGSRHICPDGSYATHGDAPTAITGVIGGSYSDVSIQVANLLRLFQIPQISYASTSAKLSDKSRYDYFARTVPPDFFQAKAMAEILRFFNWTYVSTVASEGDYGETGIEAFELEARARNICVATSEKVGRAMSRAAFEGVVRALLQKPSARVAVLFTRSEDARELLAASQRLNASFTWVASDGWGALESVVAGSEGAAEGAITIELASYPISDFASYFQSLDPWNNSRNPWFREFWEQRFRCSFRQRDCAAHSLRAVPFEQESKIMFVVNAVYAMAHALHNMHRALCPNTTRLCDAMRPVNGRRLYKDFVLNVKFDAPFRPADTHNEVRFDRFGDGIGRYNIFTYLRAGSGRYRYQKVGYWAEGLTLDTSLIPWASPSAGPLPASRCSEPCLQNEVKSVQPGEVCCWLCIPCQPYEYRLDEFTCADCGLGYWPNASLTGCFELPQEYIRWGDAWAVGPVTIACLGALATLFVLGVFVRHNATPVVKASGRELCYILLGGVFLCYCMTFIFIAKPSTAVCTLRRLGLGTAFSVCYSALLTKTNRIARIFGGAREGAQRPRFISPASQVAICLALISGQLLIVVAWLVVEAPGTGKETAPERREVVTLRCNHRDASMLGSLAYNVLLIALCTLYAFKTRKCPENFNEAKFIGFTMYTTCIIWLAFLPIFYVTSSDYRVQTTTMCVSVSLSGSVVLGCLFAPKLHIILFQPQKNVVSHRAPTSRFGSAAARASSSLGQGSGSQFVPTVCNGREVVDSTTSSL

- EC50 [1]: 4.7 µM
SMILES: NC(C(=O)O)c1ccc(P(=O)(O)O)cc1 (stereo unspecified)

- EC50 [1]: 7 µM
SMILES: N[C@@]1(C(=O)O)C[C@H](C(=O)O)[C@H](C(=O)O)C1

SMILES: N[C@]1(C(=O)O)C[C@H]1CP(=O)(O)O
- EC50 [1]: 7.9 µM

- EC50 [1]: 9 µM
SMILES: NC1(C(=O)O)C[C@@H](C(=O)O)[C@H](C(=O)O)C1

SMILES: NC1(C(=O)O)C=C(P(=O)(O)O)CC1 (stereo unspecified)
- EC50 [2]: > 30 µM
- IC50 [3]: > 100 µM
- IC50 [4]: > 200 µM
- EC50 [5]: > 300 µM
- EC50 [6]: > 30 µM
- IC50 [6]: > 100 µM

SMILES: NC1(C(=O)O)CC=C(P(=O)(O)O)C1 (stereo unspecified)
- EC50 [7]: 17 µM
- IC50 [3]: > 100 µM
- EC50 [8]: > 300 µM
- IC50 [6]: > 100 µM
- EC50 [9]: ~30 µM
- IC50 [10]: > 300 µM

SMILES: N[C@@H](CCP(=O)(O)O)C(=O)O
- EC50 [1]: 0.5 µM

SMILES: N[C@]1(C(=O)O)C[C@@H]1CP(=O)(O)O
- EC50 [1]: 0.58 µM

SMILES: N[C@@]1(C(=O)O)CC[C@H](P(=O)(O)O)C1
- EC50 [1]: 86 µM

SMILES: N[C@@]1(C(=O)O)CCC(P(=O)(O)O)C1 (single isomer, unassigned)
- EC50 [1]: 27 µM

- EC50 [1]: 1 µM
SMILES: N[C@@H](COP(=O)(O)O)C(=O)O [DEXFOSFOSERINE]

From ChEMBL document CHEMBL1133213, “Synthesis, molecular modeling and preliminary biological evaluation of 1-amino-3-phosphono-3-cyclopentene-1-carboxylic acid and 1-amino-3-phosphono-2-cyclopentene-1-carboxylic acid, two novel agonists of metabotropic glutamate receptors of group III” (Bioorg Med Chem Lett, 2000)
